Reference: ChEMBL document CHEMBL4390678, “Structure-Activity Relationship of Purine and Pyrimidine Nucleotides as Ecto-5'-Nucleotidase (CD73) Inhibitors” (J Med Chem, 2019)

Assays:
[1] = biological target: T1, 5'-nucleotidase (Rattus norvegicus, UniProt P21588); assay: Inhibition of recombinant rat C-terminal His-tagged soluble form of CD73 expressed in baculovirus infected Sf9 insect cells using [2,8-3H]AMP as substrate measured after 25 mins by scintillation counting method
T1 sequence (P21588 whole entry): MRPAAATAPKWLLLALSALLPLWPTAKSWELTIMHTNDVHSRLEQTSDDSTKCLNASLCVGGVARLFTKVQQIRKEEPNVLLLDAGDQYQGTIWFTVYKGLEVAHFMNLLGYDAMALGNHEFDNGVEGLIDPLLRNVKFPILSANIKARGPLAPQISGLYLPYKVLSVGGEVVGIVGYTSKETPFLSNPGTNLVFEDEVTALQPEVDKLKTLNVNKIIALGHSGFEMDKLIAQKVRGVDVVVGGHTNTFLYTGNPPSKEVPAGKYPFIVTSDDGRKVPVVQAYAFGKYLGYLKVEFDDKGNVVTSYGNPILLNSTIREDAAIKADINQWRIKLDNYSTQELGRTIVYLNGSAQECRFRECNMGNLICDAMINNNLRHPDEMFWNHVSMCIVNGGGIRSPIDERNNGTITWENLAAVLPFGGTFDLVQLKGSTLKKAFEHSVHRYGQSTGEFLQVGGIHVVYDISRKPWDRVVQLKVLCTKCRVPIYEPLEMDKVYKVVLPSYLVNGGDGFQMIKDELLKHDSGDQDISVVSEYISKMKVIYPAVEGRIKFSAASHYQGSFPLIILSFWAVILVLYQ
Procedure, shortened: (§1)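 Enzyme is soluble rat CD73 from Sf9 cells, 1.63 ng per vial, in 25 mM Tris, 140 mM NaCl, 25 mM NaH2PO4, pH 7.4. […] Stopped by LaCl3 precipitation and GF/B filtration, then counted. Each compound first screened at 1 µM.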

[2] = biological target: T2, 5'-nucleotidase (Rattus norvegicus) (UniProt P21588); assay: Inhibition of recombinant rat C-terminal His-tagged soluble form of CD73 expressed in baculovirus infected Sf9 insect cells at 1 uM using [2,8-3H]AMP as substrate measured after 25 mins by scintillation counting method relative to control; procedure, shortened: as §1
T2 sequence (whole entry): T1 sequence (P21588 whole entry)

[3] = biological target: T3, 5'-nucleotidase (Homo sapiens, UniProt P21589); assay: Inhibition of recombinant human C-terminal His-tagged soluble form of CD73 expressed in baculovirus infected Sf9 insect cells using [2,8-3H]AMP as substrate measured after 25 mins by scintillation counting method
Procedure, shortened: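 Soluble human CD73 lacking the GPI signal, with a C-terminal 6xHis tag, secreted from baculovirus-infected Sf9 cells and purified on Ni-NTA; 0.365 ng per vial. […] Product separated by lanthanum chloride precipitation and filtration, then scintillation counted.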

[4] = biological target: T3, 5'-nucleotidase; assay: Inhibition of CD73 in human MDA-MB-231 cell membranes using [2,8-3H]AMP as substrate measured after 25 mins by scintillation counting method
Procedure, shortened: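 MDA-MB-231 membranes (7.4 ng protein per vial) in 25 mM Tris, 140 mM NaCl, 25 mM NaH2PO4, pH 7.4. […] Stopped with cold LaCl3/acetate buffer pH 4.0 and filtered on GF/B. Background-subtracted and normalized to the uninhibited control.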

[5] = species on record: Homo sapiens; assay: Inhibition of cytosolic nucleotidase in MaMel.65-CD73 cell cytosolic extract (unknown origin) at 100 uM using AMP as substrate preincubated for 5 mins followed by substrate addition and measured after 60 mins by malachite green oxalate dye based colorimetric method relative to control
Procedure, shortened: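 Cytosolic extract of CRISPR CD73-knockout MaMel.65 melanoma cells, 15.25 µg, in 50 mM Tris pH 7.0 with 100 mM KCl and 5 mM MgCl2. […] After 60 min, heat-stopped at 95°C. Released phosphate read with malachite green/molybdate at 600 nm. Levamisole 1 mM plus NaF 5 mM served as positive control. Three experiments in duplicate.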

T3 sequence (P21589 whole entry): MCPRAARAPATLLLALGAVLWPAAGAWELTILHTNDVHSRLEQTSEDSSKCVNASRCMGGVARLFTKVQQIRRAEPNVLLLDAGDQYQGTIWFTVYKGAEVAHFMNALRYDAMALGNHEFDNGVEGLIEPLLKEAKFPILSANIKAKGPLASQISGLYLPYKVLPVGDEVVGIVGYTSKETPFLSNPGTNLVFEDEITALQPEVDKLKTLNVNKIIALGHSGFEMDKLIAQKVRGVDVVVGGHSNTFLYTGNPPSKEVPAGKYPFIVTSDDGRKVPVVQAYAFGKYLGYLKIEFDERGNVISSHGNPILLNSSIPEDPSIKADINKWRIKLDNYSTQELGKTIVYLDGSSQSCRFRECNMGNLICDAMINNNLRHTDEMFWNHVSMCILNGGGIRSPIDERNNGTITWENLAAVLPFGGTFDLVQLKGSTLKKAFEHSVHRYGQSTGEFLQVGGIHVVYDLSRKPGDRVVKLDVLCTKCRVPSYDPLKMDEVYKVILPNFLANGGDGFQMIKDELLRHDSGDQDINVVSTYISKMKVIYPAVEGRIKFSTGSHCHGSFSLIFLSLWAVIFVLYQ

| SMILES | Ki [1] [nM] | inhibition [2] [%] | Ki [3] [nM] | Ki [4] [nM] | inhibition [5] [%] |
| --- | --- | --- | --- | --- | --- |
| CO[C@@H]1[C@H](O)[C@@H](COP(=O)(O)CP(=O)(O)O)O[C@H]1n1cc(C)c(=O)[nH]c1=O | > 1000 | 3 |  |  |  |
| O=c1ccn([C@@H]2O[C@H](COP(=O)(O)CP(=O)(O)O)[C@@H](O)[C@H]2O)c(=O)n1Cc1ccccc1 | > 1000 | 3 |  |  |  |
| CCn1c(=O)n([C@@H]2O[C@H](COP(=O)(O)CP(=O)(O)O)[C@@H](O)[C@H]2O)cc/c1=N\OCc1ccccc1 | 262 | > 50 |  |  |  |
| [N-]=[N+]=N[C@@H]1[C@H](O)[C@@H](COP(=O)(O)CP(=O)(O)O)O[C@H]1n1ccc(=O)[nH]c1=O | > 1000 | 9 |  |  |  |
| Nc1ccn([C@H]2C[C@H](O)[C@@H](COP(=O)(O)CP(=O)(O)O)O2)c(=O)n1 | > 1000 | 18 |  |  |  |
| O=c1ccn([C@@]23C[C@H]2[C@H](COP(=O)(O)CP(=O)(O)O)[C@@H](O)[C@H]3O)c(=O)[nH]1 | > 1000 | 12 |  |  |  |
| O=c1[nH]/c(=N/OCc2ccccc2)c(F)cn1[C@@H]1O[C@H](COP(=O)(O)CP(=O)(O)O)[C@@H](O)[C@H]1O | 85.1 | > 50 | 15.9 | 16.6 |  |
| Nc1ncnc2c1ncn2[C@H]1C[C@H](O)[C@@H](COP(=O)(O)CP(=O)(O)O)O1 | > 1000 | 30 |  |  |  |
| N[C@@H]1[C@H](O)[C@@H](COP(=O)(O)CP(=O)(O)O)O[C@H]1n1ccc(=O)[nH]c1=O | > 1000 | 2 |  |  |  |
| Nc1nccc2c1ncn2[C@@H]1O[C@H](COP(=O)(O)CP(=O)(O)O)[C@@H](O)[C@H]1O | > 1000 | 36 |  |  |  |
| O=c1[nH]/c(=N\OCc2ccccc2)ccn1[C@@H]1O[C@H](COP(=O)(O)CP(=O)(O)O)[C@@H](O)[C@H]1O | 112 | > 50 |  |  |  |
| Nc1ncnc2c1ncn2[C@@H]1O[C@H](COP(=O)(O)CP(=O)(O)O)C[C@H]1O | 1970 | > 50 |  |  |  |
| Nc1ncnc2c1ncn2[C@@H]1O[C@H](COP(=O)(O)CP(=O)(O)O)[C@@H](O)[C@H]1N | > 1000 | 2 |  |  |  |
| O=c1[nH]/c(=N/OCc2ccccc2)ccn1[C@H]1C[C@H](O)[C@@H](COP(=O)(O)CP(=O)(O)O)O1 | 780 | > 50 |  |  |  |
| O=c1ccn([C@@H]2O[C@H](COP(=O)(O)CCP(=O)(O)O)[C@@H](O)[C@H]2O)c(=O)[nH]1 | > 1000 | 4 |  |  |  |
| O=c1[nH]/c(=N/OCc2ccc3ccccc3c2)ccn1[C@@H]1O[C@H](COP(=O)(O)CP(=O)(O)O)[C@@H](O)[C@H]1O | 18.8 | > 50 | 6.88 | 6.29 | -5 |
| Cc1cn([C@@H]2O[C@H](COP(=O)(O)CP(=O)(O)O)[C@@H](O)[C@H]2O)c(=O)[nH]/c1=N/OCc1ccccc1 | 321 | > 50 |  |  |  |
| Cc1cn([C@H]2C[C@H](O)[C@@H](COP(=O)(O)CP(=O)(O)O)O2)c(=O)[nH]c1=O | 639 | > 50 |  |  |  |
| CCOP(=O)(O)OP(=O)(O)OC[C@H]1O[C@@H](n2ccc(=O)[nH]c2=S)[C@H](O)[C@@H]1O | > 1000 | 10 |  |  |  |
| O=c1ccn([C@@H]2O[C@H](COP(=O)(O)CP(=O)(O)O)[C@@H](O)[C@@H]2F)c(=O)[nH]1 | 1750 | > 50 |  |  |  |
| Nc1ccnc2c1ncn2[C@@H]1O[C@H](COP(=O)(O)CP(=O)(O)O)[C@@H](O)[C@H]1O | > 1000 | 36 |  |  |  |
| O=c1ccn([C@@H]2O[C@H](COP(=O)(O)CP(=O)(O)O)[C@@H](O)[C@H]2F)c(=O)[nH]1 | > 1000 | 11 |  |  |  |
| Nc1ncnc2c1ncn2[C@@H]1O[C@H](CO)[C@@H](OP(=O)(O)CP(=O)(O)O)[C@H]1N | > 1000 | 8 |  |  |  |
| Nc1ncnc2c1ccn2[C@@H]1O[C@H](COP(=O)(O)CP(=O)(O)O)[C@@H](O)[C@H]1O | 88.6 | > 50 |  |  |  |
| O=c1ccn([C@H]2C[C@H](O)[C@@H](CO[P@@](=O)(O)CP(=O)(O)O)O2)c(=O)[nH]1 | > 1000 | 37 |  |  |  |

More lines, now with the values ahead:

| Ki [1] [nM] | inhibition [2] [%] | Ki [3] [nM] | Ki [4] [nM] | inhibition [5] [%] | SMILES |
| --- | --- | --- | --- | --- | --- |
| 162 | > 50 |  |  |  | O=c1[nH]c(=O)n([C@@H]2O[C@H](COP(=O)(O)CP(=O)(O)O)[C@@H](O)[C@H]2O)cc1I |
| 1830 | > 50 |  |  |  | O=c1ccn([C@@H]2O[C@H](COP(=O)(O)CP(=O)(O)O)[C@@H](O)[C@H]2O)c(=O)[nH]1 |
| > 1000 | 7 |  |  |  | O=c1ccn([C@@H]2O[C@H](COP(=O)(O)CP(=O)(O)O)[C@@H](O)[C@H]2O)c(=S)[nH]1 |
| > 1000 | 4 |  |  |  | CCn1c(=O)ccn([C@@H]2O[C@H](COP(=O)(O)CP(=O)(O)O)[C@@H](O)[C@H]2O)c1=O |
| 898 | > 50 |  |  |  | Nc1ccn([C@@H]2O[C@H](COP(=O)(O)CP(=O)(O)O)[C@@H](O)[C@H]2O)c(=O)n1 |
| > 1000 | 9 |  |  |  | Cc1cn([C@@H]2O[C@H](COP(=O)(O)CCP(=O)(O)O)[C@@H](O)[C@H]2O)c(=O)[nH]c1=O |
| > 1000 | 21 |  |  |  | O=c1cnn([C@@H]2O[C@H](COP(=O)(O)CP(=O)(O)O)[C@@H](O)[C@H]2O)c(=O)[nH]1 |
| 502 | > 50 |  |  |  | Nc1nc(=O)n([C@@H]2O[C@H](COP(=O)(O)CP(=O)(O)O)[C@@H](O)[C@H]2O)cc1I |
| 1860 | > 50 |  |  |  | Cn1c(=O)ccn([C@@H]2O[C@H](COP(=O)(O)CP(=O)(O)O)[C@@H](O)[C@H]2O)c1=O |
| 86.7 | > 50 |  |  |  | O=c1[nH]c(=O)n([C@@H]2O[C@H](COP(=O)(O)CP(=O)(O)O)[C@@H](O)[C@H]2O)cc1Cl |
| > 1000 | 19 |  |  |  | O=c1cc(O)ccn1[C@@H]1O[C@H](COP(=O)(O)CP(=O)(O)O)[C@@H](O)[C@H]1O |
| 2030 | > 50 |  |  |  | Cc1cn([C@@H]2O[C@H](COP(=O)(O)CP(=O)(O)O)[C@@H](O)[C@H]2O)c(=O)nc1N |
| > 1000 | 7 |  |  |  | CCCn1c(=O)ccn([C@@H]2O[C@H](COP(=O)(O)CP(=O)(O)O)[C@@H](O)[C@H]2O)c1=O |
| 276 | > 50 |  |  |  | C#Cc1cn([C@@H]2O[C@H](COP(=O)(O)CP(=O)(O)O)[C@@H](O)[C@H]2O)c(=O)[nH]c1=O |
| 88.7 | > 50 |  |  |  | O=c1[nH]c(=O)n([C@@H]2O[C@H](COP(=O)(O)CP(=O)(O)O)[C@@H](O)[C@H]2O)cc1Br |
| 257 | > 50 |  |  |  | CO/N=c1/ccn([C@@H]2O[C@H](COP(=O)(O)CP(=O)(O)O)[C@@H](O)[C@H]2O)c(=O)[nH]1 |
| 424 | > 50 |  |  |  | C=C(Cl)c1cn([C@@H]2O[C@H](COP(=O)(O)CP(=O)(O)O)[C@@H](O)[C@H]2O)c(=O)[nH]c1=O |
| 349 | > 50 |  |  |  | Nc1nc(=O)n([C@@H]2O[C@H](COP(=O)(O)CP(=O)(O)O)[C@@H](O)[C@H]2O)cc1F |
| 1050 | > 50 |  |  |  | C=C(Cl)c1cn([C@@H]2O[C@H](COP(=O)(O)CP(=O)(O)O)[C@@H](O)[C@H]2O)c(=O)n(C)c1=O |
| 338 | > 50 |  |  |  | Cc1cn([C@@H]2O[C@H](COP(=O)(O)CP(=O)(O)O)[C@@H](O)[C@H]2O)c(=O)[nH]c1=O |
| > 1000 | 8 |  |  |  | O=c1ccn([C@@H]2O[C@H](COP(=O)(O)CP(=O)(O)O)[C@@H](O)[C@@H]2O)c(=O)[nH]1 |
